Data from ChEMBL document CHEMBL1154522, “Aryl sulfamates are broad spectrum inactivators of sulfatases: effects on sulfatases from various sources” (Bioorg Med Chem Lett, 2009).

What was measured:
Helix pomatia [1] = experiment: Activity at Helix pomatia type H1 recombinant sulfatase expressed in Escherichia coli
Outline: (§1)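 Hydrolysis of potassium 4-nitrophenyl sulfate followed by release of 4-nitrophenol; Vmax is expressed per mg protein and Km in mM; Vmax/Km is derived from these.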

Helix pomatia [2] = experiment: Ratio of Vmax/Km for Helix pomatia type H1 recombinant sulfatase expressed in Escherichia coli; outline: as §1
Helix pomatia [3] = experiment: Activity at Helix pomatia type H1 recombinant sulfatase expressed in Escherichia coli assessed per mg of protein; outline: as §1
Haliotis corrugata [4] = experiment: Activity at abalone entrails type 8 recombinant sulfatase expressed in Escherichia coli
Haliotis corrugata [5] = experiment: Ratio of Vmax/Km for abalone entrails type 8 recombinant sulfatase expressed in Escherichia coli
[6] = biological target: Arylsulfatase (Pseudomonas aeruginosa (strain ATCC 15692 / PAO1 / 1C / PRS 101 / LMG12228)) (UniProt P51691); experiment: Ratio of Vmax/Km for Pseudomonas aeruginosa recombinant arylsulfatase A expressed in Escherichia coli; outline: as §1
Haliotis corrugata [7] = experiment: Activity at abalone entrails type 8 recombinant sulfatase expressed in Escherichia coli assessed per mg of protein
Outline: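 Crude limpet or abalone enzyme hydrolysing potassium 4-nitrophenyl sulfate; 4-nitrophenol release read at 410 nm; 10 mM α-cyclodextrin added to raise sensitivity (Δε410 14400 M−1 cm−1 at pH 7); Vmax per mg protein, Km in mM.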

Patella vulgata [8] = experiment: Activity at Patella vulgata type 5 recombinant sulfatase expressed in Escherichia coli
Haliotis corrugata [9] = experiment: Ratio of Kinact to Ki for abalone entrails type 8 recombinant sulfatase expressed in Escherichia coli by slow phase inactivation
Helix pomatia [10] = experiment: Inhibition of Helix pomatia type H1 recombinant sulfatase expressed in Escherichia coli
Outline: (§2)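 Snail sulfatase incubated at pH 7 with 0–500 µM 3-nitrophenyl sulfamate; residual activity plotted semi-logarithmically against time, and pseudo-first-order rates replotted against inactivator concentration to fit Ki and kinact (E + I ⇌ E·I → E–P).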

Haliotis corrugata [11] = experiment: Ratio of Kinact to Ki for abalone entrails type 8 recombinant sulfatase expressed in Escherichia coli by fast phase inactivation
Patella vulgata [12] = experiment: Protection against inactivation in Patella vulgata type 5 recombinant sulfatase expressed in Escherichia coli assessed as ratio of residual enzyme activity to initial activity at 1 mM after 20 seconds using 4-nitrophenyl sulfate as substrate
Outline: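 Limpet sulfatase given 1 mM sulfamate at pH 7 with or without 79 mM 4-nitrophenyl sulfate; residual activity assayed 20 s after inactivator addition, expressed as vres/v0 against an untreated control.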

[13] = biological target: Arylsulfatase (Pseudomonas aeruginosa (strain ATCC 15692 / PAO1 / 1C / PRS 101 / LMG12228)) (UniProt P51691); experiment: Ratio of Kinact to Ki for Pseudomonas aeruginosa recombinant arylsulfatase A expressed in Escherichia coli
Haliotis corrugata [14] = experiment: Inhibition of abalone entrails type 8 recombinant sulfatase expressed in Escherichia coli by fast phase inactivation
Helix pomatia [15] = experiment: Ratio of Kinact to Ki for Helix pomatia type H1 recombinant sulfatase expressed in Escherichia coli; outline: as §2
Patella vulgata [16] = experiment: Ratio of Kinact to Ki for Patella vulgata type 5 recombinant sulfatase expressed in Escherichia coli
Outline: (§3)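 Limpet sulfatase at pH 7 with 0–12.5 mM sulfamate; semi-logarithmic plots of residual activity over time, inactivation rates replotted against concentration to give Ki and kinact.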

[17] = biological target: Arylsulfatase (Pseudomonas aeruginosa (strain ATCC 15692 / PAO1 / 1C / PRS 101 / LMG12228)) (UniProt P51691); experiment: Inhibition of Pseudomonas aeruginosa recombinant arylsulfatase A expressed in Escherichia coli
Patella vulgata [18] = experiment: Inhibition of Patella vulgata type 5 recombinant sulfatase expressed in Escherichia coli; outline: as §3
Haliotis corrugata [19] = experiment: Protection against inactivation in abalone entrails type 8 recombinant sulfatase expressed in Escherichia coli assessed as ratio of residual enzyme activity to initial activity at 0.5 mM after 25 seconds using 4-nitrophenyl sulfate as substrate
Outline: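 Abalone sulfatase given 0.5 mM sulfamate at pH 7 with or without 30 mM 4-nitrophenyl sulfate; residual activity assayed 25 s after inactivator addition, expressed as vres/v0 against an untreated control.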

Haliotis corrugata [20] = experiment: Inhibition of abalone entrails type 8 recombinant sulfatase expressed in Escherichia coli by slow phase inactivation

Arylsulfatase (Pseudomonas aeruginosa (strain ATCC 15692 / PAO1 / 1C / PRS 101 / LMG12228)), sequence (P51691 whole entry): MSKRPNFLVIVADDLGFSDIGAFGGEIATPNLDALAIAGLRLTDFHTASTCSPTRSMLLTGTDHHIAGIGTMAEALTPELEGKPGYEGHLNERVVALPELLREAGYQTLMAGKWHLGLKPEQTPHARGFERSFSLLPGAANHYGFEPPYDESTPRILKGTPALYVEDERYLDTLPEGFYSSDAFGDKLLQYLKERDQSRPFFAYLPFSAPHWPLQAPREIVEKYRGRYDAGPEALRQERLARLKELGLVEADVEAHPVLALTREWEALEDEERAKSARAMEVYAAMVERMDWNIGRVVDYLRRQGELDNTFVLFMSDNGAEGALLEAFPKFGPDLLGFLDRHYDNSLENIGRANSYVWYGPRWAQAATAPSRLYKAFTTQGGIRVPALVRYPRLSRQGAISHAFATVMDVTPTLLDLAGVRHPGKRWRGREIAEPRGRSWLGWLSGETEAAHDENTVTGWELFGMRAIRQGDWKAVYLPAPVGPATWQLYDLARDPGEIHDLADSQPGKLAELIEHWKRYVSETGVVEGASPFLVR

Compound | Km (Helix pomatia [1]) | Vmax/Km (Helix pomatia [2]) | Vmax (Helix pomatia [3]) | Km (Haliotis corrugata [4]) | Vmax/Km (Haliotis corrugata [5]) | Vmax/Km [6] | Vmax (Haliotis corrugata [7]) | Km (Patella vulgata [8]) | Ratio (Haliotis corrugata [9]) | T1/2 (Helix pomatia [10]) | Ratio (Haliotis corrugata [11]) | Ratio (Patella vulgata [12]) | Ratio [13] | T1/2 (Haliotis corrugata [14]) | Ratio (Helix pomatia [15]) | Ratio (Patella vulgata [16]) | T1/2 [17] | T1/2 (Patella vulgata [18]) | Ratio (Haliotis corrugata [19]) | T1/2 (Haliotis corrugata [20])
O=[N+]([O-])c1ccc(OS(=O)(=O)O)cc1 | 2.03 mM | 0.157 | 0.319 mmol/min/mg | 10.2 mM | 0.066 | 7900 | 0.68 mmol/min/mg | 10 mM | – | – | – | – | – | – | – | – | – | – | – | –
NS(=O)(=O)Oc1cccc([N+](=O)[O-])c1 | – | – | – | – | – | – | – | – | 0.0005 s⁻¹ mM⁻¹ | 17 s | 0.043 s⁻¹ mM⁻¹ | 0.91 | 480 s⁻¹ mM⁻¹ | 10 s | 1.19 s⁻¹ mM⁻¹ | 0.038 s⁻¹ mM⁻¹ | 11 s | 18 s | 1.01 | 257 s
